From ChEMBL document CHEMBL5647697, “Akt inhibition synergizes with polycomb repressive complex 2 inhibition in the treatment of multiple myeloma” (2019)
Active and inactive are the calls of the source. The rule behind the calls is not given here.

Assays:
[1] = target: Serine/threonine-protein kinase AKT (Homo sapiens) (UniProt P31751+Q9Y243+P31749); test: Inhibition of Akt phosphorylation in human NCI-H929 cells at 0.3 to 5 micromol/L for 6 to 48 hrs by Western blot analysis; assay type: cell-based; settings: dose 0.3-5 µmol/L, time 6-48 hrs
Outline: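 MM.1S and H929 cells were treated with graded doses for 48 h, or with 5 μmol/L for the stated times. Lysates were immunoblotted, with GAPDH, total Akt and H3 as loading controls.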

NCI-H929 [2] = test: Synergistic activity against human NCI-H929 cells assessed as combination index […] in presence of 5 uM GSK126 […] compound addition at 0.125 uM incubated for 48 hrs by […]; assay type: functional
Outline: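 Cells were exposed to the EZH2/EZH1 inhibitor (UNC1999 or GSK126) for 72 h in total, with the Akt inhibitor added for the last 48 h. Viability was read by MTS assay relative to untreated control cells, in triplicate. The combination index for each dose pair came from isobologram analysis.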

OPM-2 [3] = test: Synergistic activity against human OPM-2 cells assessed as combination index preincubated in presence of 2.5 uM GSK126 for 72 hrs followed by compound addition at 2.5 uM incubated for 48 hrs by MTT assay; assay type: functional
OPM-2 [4] = test: Synergistic activity against human OPM-2 cells assessed as combination index preincubated in presence of 5 uM GSK126 for 72 hrs followed by compound addition at 1.25 uM incubated for 48 hrs by MTT assay; assay type: functional
NCI-H929 [5] = test: Induction of apoptosis in human NCI-H929 cells assessed as late apoptotic cells preincubated in presence of 5 micromol/L UNC1999 for 48 hrs followed by compound addition at 2 micromol/L incubated for 12 hrs by annexin V/PI staining based flow cytometry (reference value: […]%); assay type: functional; settings: dose 2 µmol/L
NCI-H929 [6] = test: Induction of apoptosis in human NCI-H929 cells assessed as viable cells preincubated in presence of 5 micromol/L UNC1999 for 48 hrs followed by compound addition at 2 micromol/L incubated for 12 hrs by annexin V/PI staining based flow cytometry (reference value: 95.6%); assay type: functional; settings: dose 2 µmol/L, at 2 µM

Sequence of Serine/threonine-protein kinase AKT (Homo sapiens) (P31749 whole entry, looked up): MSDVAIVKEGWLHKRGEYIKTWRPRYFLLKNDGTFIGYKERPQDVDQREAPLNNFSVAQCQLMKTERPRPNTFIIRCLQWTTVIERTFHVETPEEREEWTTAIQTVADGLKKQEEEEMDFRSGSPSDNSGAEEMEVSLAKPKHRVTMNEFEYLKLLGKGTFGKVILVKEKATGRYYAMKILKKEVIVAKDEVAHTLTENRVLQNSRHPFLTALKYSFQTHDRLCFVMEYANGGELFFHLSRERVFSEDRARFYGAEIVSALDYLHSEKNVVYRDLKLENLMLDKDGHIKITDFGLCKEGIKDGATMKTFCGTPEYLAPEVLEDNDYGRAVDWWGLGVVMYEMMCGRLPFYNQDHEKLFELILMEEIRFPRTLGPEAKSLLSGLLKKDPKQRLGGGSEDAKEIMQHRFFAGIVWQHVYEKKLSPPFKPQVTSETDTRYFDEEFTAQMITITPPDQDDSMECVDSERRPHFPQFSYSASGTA
Sequence of Serine/threonine-protein kinase AKT (Homo sapiens) (P31751 whole entry, looked up): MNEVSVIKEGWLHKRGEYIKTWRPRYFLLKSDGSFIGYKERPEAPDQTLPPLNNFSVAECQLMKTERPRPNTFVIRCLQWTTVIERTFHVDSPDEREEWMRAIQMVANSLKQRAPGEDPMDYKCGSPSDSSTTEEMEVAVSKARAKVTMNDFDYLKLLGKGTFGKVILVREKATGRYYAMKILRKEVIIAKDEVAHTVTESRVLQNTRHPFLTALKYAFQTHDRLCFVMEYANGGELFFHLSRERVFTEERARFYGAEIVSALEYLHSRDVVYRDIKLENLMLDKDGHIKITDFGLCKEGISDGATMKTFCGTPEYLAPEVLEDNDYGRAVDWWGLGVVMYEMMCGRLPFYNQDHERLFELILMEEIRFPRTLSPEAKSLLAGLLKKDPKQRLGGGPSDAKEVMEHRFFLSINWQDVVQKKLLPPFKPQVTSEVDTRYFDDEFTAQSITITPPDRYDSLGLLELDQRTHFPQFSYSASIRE
Sequence of Serine/threonine-protein kinase AKT (Homo sapiens) (Q9Y243 whole entry, looked up): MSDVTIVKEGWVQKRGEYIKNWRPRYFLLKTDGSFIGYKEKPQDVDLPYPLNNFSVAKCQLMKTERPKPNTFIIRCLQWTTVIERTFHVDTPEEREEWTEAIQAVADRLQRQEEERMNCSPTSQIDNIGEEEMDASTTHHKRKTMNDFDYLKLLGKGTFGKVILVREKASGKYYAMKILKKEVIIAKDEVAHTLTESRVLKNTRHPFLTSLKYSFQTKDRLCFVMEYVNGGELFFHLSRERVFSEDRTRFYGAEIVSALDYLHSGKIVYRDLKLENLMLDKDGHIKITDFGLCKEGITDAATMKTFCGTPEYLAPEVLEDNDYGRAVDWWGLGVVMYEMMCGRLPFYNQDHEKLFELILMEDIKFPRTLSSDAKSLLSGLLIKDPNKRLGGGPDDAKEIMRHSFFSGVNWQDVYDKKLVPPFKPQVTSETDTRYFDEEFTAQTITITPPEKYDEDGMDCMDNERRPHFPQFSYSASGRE

- inhibition [1]: Active
SMILES: C[C@]1(O)C[C@@](N)(c2ccc(-c3nc4n(c3-c3ccccc3)COc3ccncc3-4)cc2)C1 [PIFUSERTIB]
- CI (NCI-H929 [2]): 7.124
- CI (OPM-2 [3]): 2.563
- CI (OPM-2 [4]): 1.44
- Activity (NCI-H929 [5]): 11.3%
- Activity (NCI-H929 [6]): 70.4%
